# Results pooled from the literature.
# Target: Serine/threonine-protein kinase Nek2 (NEK2, Homo sapiens, UniProt P51955)
# Sequence (P51955 1-445, as in one of the studies): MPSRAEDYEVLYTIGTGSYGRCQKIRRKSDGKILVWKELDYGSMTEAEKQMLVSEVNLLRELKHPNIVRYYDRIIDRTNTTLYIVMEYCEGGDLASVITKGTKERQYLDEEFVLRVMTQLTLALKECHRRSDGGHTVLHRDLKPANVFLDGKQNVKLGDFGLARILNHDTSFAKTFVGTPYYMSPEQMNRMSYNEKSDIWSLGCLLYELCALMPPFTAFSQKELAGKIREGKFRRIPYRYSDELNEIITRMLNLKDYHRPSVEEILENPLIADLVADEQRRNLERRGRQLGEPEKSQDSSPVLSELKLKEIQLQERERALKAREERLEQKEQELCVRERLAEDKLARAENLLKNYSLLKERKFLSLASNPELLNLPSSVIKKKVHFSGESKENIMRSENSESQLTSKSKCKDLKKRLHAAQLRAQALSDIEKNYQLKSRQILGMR
Structure (SMILES),observed,action,technique,tested at,measurement,result
N#CC1(c2ccccn2)CCN(Cc2cc(C(=O)O)c(=O)n3ccccc23)CC1,cell-free assay,,competition with immobilised ligand,1 µM,remaining binding,100%
COc1cc(Nc2ncc(F)c(Nc3ccc4c(n3)NC(=O)C(C)(C)O4)n2)cc(OC)c1OC,binding,,competition with immobilised ligand,10 µM,inhibition,83%
Cn1cc(-c2cc(F)cc(N3CCn4c(cc5c4CCCC5)C3=O)c2CO)cc(Nc2ccc(N3CCN(C4COC4)CC3)cn2)c1=O,enzyme activity,inhibitor,,0.1 µM,inhibition,10%
Cc1nn(C)cc1-c1nc2c(N3CCN(Cc4ccc(Cl)cc4)CC3)c(Cl)cnc2[nH]1,binding,,competition with immobilised ligand,1 µM,remaining binding,100%
Nc1ncc(-c2nc(N3CCOCC3)nc(N3CCOCC3)n2)c(C(F)F)n1,binding,,competition with immobilised ligand,10 µM,remaining binding,87%
COc1ncccc1-c1cnn2ccc(N3CCN(C(=O)OC(C)C)CC3)nc12,binding,,competition with immobilised ligand,1 µM,remaining binding,86%
CC(C)(C)c1cc(C=C(C#N)C#N)cc(Br)c1O,enzyme activity,inhibitor,,0.5 µM,remaining activity,96%
Cn1cc(-c2cccc(N3CCc4c(sc5c4CC(C)(C)C5)C3=O)c2CO)cc(Nc2ccncn2)c1=O,enzyme activity,inhibitor,,1 µM,inhibition,4%
C#Cc1n[nH]c2c(-c3cn([C@@H](C)c4ccccc4)c(=O)[nH]c3=O)cc(F)cc12,enzyme activity,inhibitor,,0.1 µM,inhibition,0.5%
O=c1[nH]c2ccccc2n1C1CCN(Cc2ccc(-c3[nH]c4cc5ncnc5cc4nc3-c3ccccc3)cc2)CC1,cell-free assay,,,0.5 µM,remaining signal,96.8%
C#Cc1n[nH]c2c(-c3cn(C(C)c4ccccn4)c(=O)[nH]c3=O)cc(F)cc12 (stereo not drawn),enzyme activity,inhibitor,,1 µM,inhibition,-4.6%
Cn1cncc1[C@](O)(COc1ccc(C#N)cc1-c1ccc(OC(F)(F)F)cc1)c1ccc(C#N)cc1,cell-free assay,,competition with immobilised ligand,1 µM,remaining binding,100%
